Measurements taken from ChEMBL document CHEMBL1132585, “New N-(pyridin-4-yl)-(indol-3-yl)acetamides and propanamides as antiallergic agents” (J Med Chem, 1999).
Calls of active or inactive are those of the source. The rule behind the calls is not given here.

Tests used:
Mus musculus [1] = organism: Mus musculus; test: Percent inhibition of anti-CD3 mAb stimulated interleukin-4 release from mice splenocytes by 10 uM compound; format: functional
Mus musculus [2] = organism: Mus musculus; test: Percent inhibition of anti-CD3 mAb stimulated interleukin-5 release from […] by 10 uM; format: functional
Outline: (§1)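 D10.G4.1 Th-2 cells (4 × 10⁴/well) in medium without Rat T-STIM for 3.5 h, then exposed to drug at 10 µM for 30 min and stimulated with anti-CD3 mAb (final 1:100) for 16 h. IL-4 or IL-5 content of the supernatant is read against solvent control. Mean of three experiments, each run in duplicate.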

Rattus norvegicus [3] = organism: Rattus norvegicus; test: Inhibition of histamine release in rat mast cells; format: functional, cell-based
Mus musculus [4] = organism: Mus musculus; test: Percent inhibition of anti-CD3 mAb stimulated interleukin-4 release from […] by 10 uM; format: functional; outline: as §1
Mus musculus [5] = organism: Mus musculus; test: Compound was evaluated for IL 4 production inhibition from mice splenocytes stimulated by anti-CD3 mAb; format: functional
Outline: (§2)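 Th-2 clone D10.G4.1, restimulated with conalbumin (100 µg/mL) plus mitomycin C-treated AKR/J splenocytes as antigen-presenting cells, thawed and grown 3 days with Rat T-STIM. Cells at 4 × 10⁴/well, 3.5 h without T-STIM, drug 30 min (DMSO ≤0.1%). Stimulated with anti-CD3 mAb (final 1:100) for 16 h; IL-4 or IL-5 measured in supernatant. IC50 estimated over a concentration range.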

Mus musculus [6] = organism: Mus musculus; test: Compound was evaluated for IL 5 production inhibitio from mice splenocytes stimulated by anti-CD3 mAb; format: functional; outline: as §2
Cavia porcellus [7] = test: Inhibition of Late Phase Eosinophilia in Bronchoalveolar Lavage (BAL) of Guinea Pigs 2 hr after intraperitoneal administration at a dose of 10 mg/kg.; format: functional; settings: ip
Outline: (§3)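 Male Dunkin-Hartley guinea pigs sensitized ip with OVA 20 µg + Al(OH)₃ 20 mg on two consecutive days; 14 days later mepyramine 10 mg/kg ip given before aerosol OVA challenge (5 mg/mL nebulized). Drug given ip or by oral gavage 2 h before or 4 h after challenge.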

Cavia porcellus [8] = test: Inhibition of Late Phase Eosinophilia in Bronchoalveolar Lavage (BAL) of Guinea Pigs 4 hr after peroral administration at a dose of 30 mg/kg.; format: functional; settings: route oral; outline: as §3
Cavia porcellus [9] = test: Inhibition of Late Phase Eosinophilia in Bronchoalveolar Lavage (BAL) of Guinea Pigs 4 hr after intraperitoneal administration at a dose 5 mg/kg.; format: functional; settings: ip; outline: as §3
Mus musculus [10] = organism: Mus musculus; test: Compound was evaluated for IL 5 production inhibition from mice splenocytes stimulated by anti-CD3 mAb; format: functional; outline: as §2
Rattus norvegicus [11] = test: Compound was evaluated in vivo for inhibition of Ovalbumin induced rhinitis in anesthetized rats after topical administration (nasal perfusion).; format: functional, organism-based
Outline: (§4)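 Male Brown Norway rats sensitized ip with OVA 0.5 mg/kg + Al(OH)₃ 7.5 mg/kg, used on day 20-21 under thiopental (50 mg/kg ip). Nasal cavity perfused with PBS; drug given by 30 min topical perfusion in PBS, iv 30 min or po 60 min before OVA challenge.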

Rattus norvegicus [12] = test: Compound was evaluated in vivo for inhibition of Ovalbumin induced rhinitis in anesthetized rats 30 min after intravenous administration.; format: functional; settings: 0.5 h, read-out: ID50 (the source's name); outline: as §4
Rattus norvegicus [13] = test: Compound was evaluated in vivo for inhibition of Ovalbumin induced rhinitis in anesthetized rats 60 min after peroral administration.; format: functional; settings: po, 1 h, read-out: ID50 (the source's name); outline: as §4
Cavia porcellus [14] = organism: Cavia porcellus; test: Inhibition of Carbachol-induced contraction of guinea pig trachea by the compound at a concentration of 100 uM.; format: functional
Outline: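 Guinea pig tracheal spirals in Tyrode solution at 37 °C, carbogen, isotonic 2 g preload. Contracted with carbachol 0.164 µM until stable; after isoprenaline relaxation and washout, carbachol re-applied and test compound added cumulatively. Relaxation calculated as a percentage at each concentration.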

Rattus norvegicus [15] = organism: Rattus norvegicus; test: Inhibition of tetraethylammonium chloride(TEA)-induced acetylcholine hyperactivity in rat tracheal segments by the compound.; format: functional; settings: Trachea
Outline: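 Male Wistar rat tracheal rings in Krebs-Henseleit at 37 °C, 1 g preload, isotonic. Acetylcholine cumulative curves run alone, with TEA (10 mM, 30 min), and with drug (30 min before TEA) plus TEA. Percent inhibition of hyperreactivity taken from contraction at 100 µM acetylcholine, 3-5 preparations; screening at 30 µM, and IC50 by regression from 3-4 concentrations if inhibition exceeds 50%.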

Cavia porcellus [16] = test: Inhibition of Late Phase Eosinophilia in Bronchoalveolar Lavage (BAL) of Guinea Pigs 2 hr after peroral administration at a dose of 30 mg/kg.; format: functional; settings: route oral; outline: as §3

SMILES	inhibition at 10 µM (Mus musculus [1])	inhibition at 10 µM (Mus musculus [2])	IC50 (Rattus norvegicus [3])	inhibition (Mus musculus [4])	also measured
CC(C)c1ccc2[nH]cc(CC(=O)Nc3ccncc3)c2c1	33%	29%	4920 nM	–	–
O=C(Cc1cn(-c2ccc(F)cc2)c2ccccc12)Nc1ccncc1	31%	48%	302 nM	–	–
COc1ccc2c(c1)c(CCC(=O)Nc1ccncc1)cn2Cc1ccc(F)cc1	–	–	–	inactive	–
CC(C)(C)c1ccc(C(O)CCCN2CCC(C(O)(c3ccccc3)c3ccccc3)CC2)cc1 (stereo not given) [TERFENADINE]	–	–	–	–	IC50 (Mus musculus [5]): 4950 nM; IC50 (Mus musculus [6]): 3960 nM
O=C(Cc1cn(Cc2ccc(F)cc2)c2ccccc12)Nc1ccncc1	63%	100%	16 nM	–	inhibition in vivo at 10 mg/kg (Cavia porcellus [7]): 59%; inhibition in vivo at 30 mg/kg (Cavia porcellus [8]): 28%; inhibition in vivo at 5 mg/kg (Cavia porcellus [9]): 41%; IC50 (Mus musculus [5]): 8000 nM; IC50 (Mus musculus [10]): 1500 nM; IC50 (Rattus norvegicus [11]): 250 nM; ED50 (Rattus norvegicus [12]): 0.005 mg/kg; ED50 (Rattus norvegicus [13]): 0.46 mg/kg; inhibition at 100 µM (Cavia porcellus [14]): 36%; IC50 (Rattus norvegicus [15]): 21 nM; inhibition in vivo at 30 mg/kg (Cavia porcellus [16]): 35%
O=C(Cc1c[nH]c2ccc(F)cc12)Nc1ccncc1	–	–	> 10000 nM	inactive	–
O=C(CCc1cn(Cc2ccc(F)cc2)c2ccccc12)Nc1ccncc1	2.9%	22%	220 nM	–	–
COc1ccc2[nH]cc(CCC(=O)Nc3ccncc3)c2c1	–	26%	–	inactive	–
C[C@@H]1C[C@H]2[C@@H]3CCC4=CC(=O)C=C[C@]4(C)[C@@]3(F)[C@@H](O)C[C@]2(C)[C@@]1(O)C(=O)CO [DEXAMETHASONE]	–	–	–	–	IC50 (Mus musculus [5]): 4.7 nM; IC50 (Mus musculus [6]): 3.5 nM
Cc1c(CC(=O)Nc2ccncc2)c2cc(C(C)C)ccc2n1Cc1ccc(F)cc1	–	–	6900 nM	inactive	–
O=C(Cc1cn(Cc2ccc(F)cc2)c2cc(O)ccc12)Nc1ccncc1	29%	37%	940 nM	–	–
O=C(Cc1cn(Cc2ccccc2)c2ccc(Cl)cc12)Nc1ccncc1	39%	49%	–	–	–
Cc1[nH]c2ccc(Cl)cc2c1CC(=O)Nc1ccncc1	–	–	> 10000 nM	inactive	–
COc1ccc2[nH]cc(CC(=O)Nc3ccncc3)c2c1	–	–	> 10000 nM	inactive	–
O=C(CCCc1cn(Cc2ccc(F)cc2)c2ccccc12)Nc1ccncc1	31%	42%	510 nM	–	–
Cc1[nH]c2ccc(F)cc2c1CC(=O)Nc1ccncc1	–	–	10100 nM	inactive	–
O=C(CCc1cn(Cc2ccccc2)c2ccc(Cl)cc12)Nc1ccncc1	–	–	740 nM	inactive	–
COc1ccc(CN(CCN(C)C)c2ccccn2)cc1 [PYRILAMINE]	–	–	–	–	IC50 (Rattus norvegicus [11]): 7410 nM
COc1ccc(CCN(C)CCCC(C#N)(c2ccc(OC)c(OC)c2)C(C)C)cc1OC (stereo not given) [VERAPAMIL]	–	–	–	–	IC50 (Rattus norvegicus [15]): 1300 nM
O=C(CCc1c[nH]c2ccc(F)cc12)Nc1ccncc1	–	25%	2210 nM	inactive	–
O=C(Cc1cn(-c2ccc(F)cc2)c2ccc(F)cc12)Nc1ccncc1	51%	71%	–	–	IC50 (Mus musculus [5]): 9700 nM; IC50 (Mus musculus [10]): 4560 nM
O=C(Cc1c[nH]c2ccc(Cl)cc12)Nc1ccncc1	–	–	4500 nM	inactive	–
Cc1c(CC(=O)Nc2ccncc2)c2cc(Cl)ccc2n1Cc1ccc(F)cc1	28%	26%	–	–	–

SMILES	inhibition at 10 µM (Mus musculus [1])	inhibition at 10 µM (Mus musculus [2])	IC50 (Rattus norvegicus [3])	inhibition (Mus musculus [4])	also measured
COc1ccc2[nH]c(C)c(CC(=O)Nc3ccncc3)c2c1	–	–	–	inactive	–
O=C(CCc1cn(Cc2ccc(F)cc2)c2ccc(F)cc12)Nc1ccncc1	–	37%	380 nM	inactive	–
c1ccc(CN(CC2=NCCN2)c2ccccc2)cc1 [ANTAZOLINE]	–	–	–	–	IC50 (Rattus norvegicus [11]): 1260 nM
Cc1c(CC(=O)Nc2ccncc2)c2cc(F)ccc2n1Cc1ccc(F)cc1	49%	61%	400 nM	–	IC50 (Mus musculus [5]): 10200 nM; IC50 (Mus musculus [10]): 7870 nM
CC(C)c1ccc2c(c1)c(CCC(=O)Nc1ccncc1)cn2Cc1ccccc1	–	25%	6000 nM	inactive	–
Cc1c(CC(=O)Nc2ccncc2)c2cc(F)ccc2n1Cc1ccccc1	–	41%	480 nM	inactive	–
Cc1c(CC(=O)Nc2ccncc2)c2cc(C(C)C)ccc2n1Cc1ccccc1	–	34%	7540 nM	inactive	–
O=C(CCc1cn(Cc2ccccc2)c2ccc(F)cc12)Nc1ccncc1	27%	42%	420 nM	–	–
COc1ccc2c(c1)c(CC(=O)Nc1ccncc1)cn2-c1ccc(F)cc1	24%	22%	–	–	–
O=C(Cc1cn(Cc2ccccc2)c2ccc(F)cc12)Nc1ccncc1	–	48%	60 nM	inactive	–
COc1ccc2c(c1)c(CC(=O)Nc1ccncc1)cn2Cc1ccccc1	33%	38%	2800 nM	–	–
COc1ccc2c(c1)c(CC(=O)Nc1ccncc1)c(C)n2Cc1ccc(F)cc1	–	22%	5000 nM	inactive	–
Cc1[nH]c2ccc(C(C)C)cc2c1CC(=O)Nc1ccncc1	–	–	2800 nM	inactive	–
O=C(Cc1cn(Cc2ccc(F)cc2)c2ccc(Cl)cc12)Nc1ccncc1	–	54%	230 nM	inactive	IC50 (Mus musculus [5]): > 10000 nM; IC50 (Mus musculus [10]): 8800 nM
O=C(Cc1cn(Cc2ccc(F)cc2)c2ccc(F)cc12)Nc1ccncc1	–	43%	–	inactive	–
CC(C)c1ccc2c(c1)c(CC(=O)Nc1ccncc1)cn2Cc1ccc(F)cc1	–	23%	–	inactive	–
COc1ccc2c(c1)c(CCC(=O)Nc1ccncc1)cn2Cc1ccccc1	–	–	3900 nM	inactive	–
COc1ccc(CCN2CCC(Nc3nc4ccccc4n3Cc3ccc(F)cc3)CC2)cc1 [ASTEMIZOLE]	66%	74%	6500 nM	–	IC50 (Mus musculus [5]): 8000 nM; IC50 (Mus musculus [10]): 3300 nM
COc1ccc2c(CC(=O)Nc3ccncc3)cn(Cc3ccc(F)cc3)c2c1	51%	76%	330 nM	–	IC50 (Mus musculus [5]): 9800 nM; IC50 (Mus musculus [10]): 2280 nM
O=C(CCc1c[nH]c2ccc(Cl)cc12)Nc1ccncc1	26%	25%	1460 nM	–	–
O=C(CCc1cn(Cc2ccc(F)cc2)c2ccc(Cl)cc12)Nc1ccncc1	–	41%	1300 nM	inactive	–
CC(C)c1ccc2[nH]cc(CCC(=O)Nc3ccncc3)c2c1	–	28%	3120 nM	inactive	–
CC(C)c1ccc2c(c1)c(CCC(=O)Nc1ccncc1)cn2Cc1ccc(F)cc1	–	–	5340 nM	inactive	–
